# Reference: the RNAGym collection of RNA variant scans (doi:10.1038/s41586-018-0170-7)
# B1: tRNA (parent)
# chain: GUUCCGUUGGCGUAAUGGUAACGCGUCUCCCUCCUAAGGAGAAGACUGCGGGUUCGAGUCCCGUACGGAACG
# Variants of: B1
# Experiment: yeast fitness, log relative to wild type (ln ratio); higher = fitter; tRNA-Arg(CCU), competitive growth, 37 C, 1 M NaCl
# Summary of the method: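 Variants were counted by 125 bp paired-end Illumina sequencing after pools of a combinatorial tRNA-Arg(CCU) library, held on a HIS3 centromeric plasmid in BY4742 lacking the chromosomal gene, grew ~6.5 generations (~26.5 h) in SC-HIS 1M NaCl at 37 °C. Each genotype's fitness is the natural log of its generations relative to the wild type's. Generations were OD-scaled log2 output/input frequencies, inverse-variance weighted over replicates.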
row,Variant,yeast fitness (ln)
1,G1A U2G G6A C46U A69G A70G C71U,-0.162
2,C27U C46U C66A A70U,-0.0577
3,U2G G6A A43C C66U A69G C71U,-0.284
4,G1A U2G C27U A70U,-0.33
5,G6A C27U A43C C66A A70U C71U,-0.37
6,U2C C27U C71U,-0.273
7,G6A C46U A69G A70U,-0.176
8,G1A G6U A43C C66U C71U,-0.333
9,U2G G6U C27U A69G A70G C71U,-0.363
10,U2G G6A C27U C66A A69G A70G C71U,-0.249
11,U2G G6U C27U A43C C66U A70U C71U,-0.441
12,G1A A43C A69G,-0.145
13,G6U C27U A69G C71U,-0.342
14,G1A C66U A69G A70U,-0.174
15,G1A C27U C46U A70G C71U,-0.0653
16,G1A U2G G6A A43C A69G A70G,-0.238
17,G6A A43C C46U C66U A70G C71U,-0.144
18,U2G G6A A43C C46U C66U A69G A70U C71U,-0.379
19,U2C G6U C27U C46U A70U C71U,-0.171
20,U2C A70U C71U,-0.0765
21,G6U C27U A43C C66U A69G C71U,-0.395

row,Variant,yeast fitness (ln)
1,U2C G6U C66A A70G,-0.0114
2,G1A U2C C27U,-0.0512
3,G1A G6U C46U C66U A70G,-0.195
4,C27U C66A A69G C71U,-0.184
5,C27U A43C C46U C66A A69G A70U C71U,-0.366
6,U2G G6A A43C C46U A69G A70U C71U,-0.347
7,G1A G6U A69G A70U,-0.131
8,G1A G6U C27U C66U A69G A70U,-0.368
9,G1A G6U C46U C66A A69G A70G,-0.158
10,U2G C27U C46U C66U A69G C71U,-0.312
11,G1A G6U C27U C66A A69G A70U C71U,-0.223
12,C27U C46U C66A A69G A70G C71U,-0.156
13,U2G G6A C27U C46U C66A A70G C71U,-0.221
14,G1A U2C C27U A43C A69G A70G C71U,-0.0597
15,G1A U2G G6A C27U C66U A70G,-0.349
16,U2G A43C C46U C66U A69G A70U C71U,-0.413
17,U2C C66U A70G,-0.00448
18,G6A C27U C66U A70U C71U,-0.312
19,U2C G6U C66U A69G C71U,-0.176
20,G6A A43C,-0.0714
21,U2G G6U A43C C46U C66U A70U C71U,-0.22

row,Variant,yeast fitness (ln)
1,G1A G6U C46U C66A A70G,-0.225
2,G6A A43C C66U,-0.0381
3,U2C G6U C27U C46U C66A C71U,-0.0782
4,G1A U2G A43C A70U C71U,-0.0335
5,U2G G6U A43C C66U A70G,-0.338
6,C46U C66A A70U C71U,-0.022
7,G1A U2G G6U A43C C46U A69G C71U,-0.393
8,U2G C46U C66U A70U C71U,-0.28
9,G6U C27U C66A A70U C71U,-0.29
10,G1A U2C G6U C27U A43C C46U C66U A69G A70G C71U,-0.316
11,U2G G6A C27U C46U A69G A70U,-0.133
12,G1A G6A C27U A43C C46U C66U A70U,-0.318
13,G1A G6U A43C C46U A69G C71U,-0.263
14,G1A U2G C27U A43C C66U A70U C71U,-0.382
15,G1A U2G G6A C27U C66U A69G A70G,-0.431
16,U2G C27U C66U A70G C71U,-0.21
17,G1A C27U C66A A70G C71U,-0.346
18,G1A U2G G6U C27U A43C C66A A70U C71U,-0.433
19,G1A U2C C27U A43C C66U A70U C71U,-0.244
20,G1A G6U A43C C66A A70U C71U,-0.386
21,G6U C66U A69G,-0.527

row,Variant,yeast fitness (ln)
1,G1A U2C G6A A43C A70U C71U,-0.088
2,G1A U2C G6A C27U A43C C46U C66U A70U C71U,-0.252
3,G1A,-0.0233
4,U2C G6U C27U C66A A69G A70G,-0.0927
5,G6U A69G A70U C71U,-0.394
6,U2G A43C C66U A69G A70G,-0.222
7,G6U C27U A43C C66A A70U,-0.185
8,G1A G6A C66A A70G C71U,-0.267
9,U2G C27U A43C C66U A69G A70G C71U,-0.402
10,U2C G6U C27U A43C A69G A70U,-0.271
11,U2C G6U C27U A70U C71U,-0.136
12,G6U C66U,-0.0366
13,U2G G6U A43C C46U A70G C71U,-0.229
14,G1A U2G G6U C27U A69G C71U,-0.274
15,G1A G6A C46U C66U A69G A70U,-0.0453
16,U2G G6U C46U C66A C71U,-0.0521
17,G1A U2G C27U A43C C46U C66U A70G C71U,-0.318
18,U2C G6A A43C C46U C66U,-0.0992
19,U2C G6A A43C C46U C66A A70G C71U,-0.108
20,C27U A43C C66A A70U C71U,-0.347
